Assay outcomes (PubChem BioAssay)
An excerpt weighted towards active compounds, which were near 3% of everything screened.
UCH37 inh: inhibitors of human deubiquitinating enzyme UCH37 | Q9Y5K5 | purified proteasome/UCH37, Ub-AMC cleavage fluorescence | inhibition, % (no concentration beside the values) | hit rate 0.33% among 330,000 | AID 588478;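 active = mean inhibition over replicate wells above about 20%, limit read from the data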;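 also: 0% = compound-free wells with enzyme and 100% = wells lacking proteasome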
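Material: human UCH37 enzyme supplied as purified proteasome complex. Measure: % inhibition of Ub-AMC cleavage fluorescence. Medium: pH 7.4 Tris-HCl (50 mM) with ovalbumin, ATP-MgCl2, DTT. Times: 30 min preincubation with enzyme, 25 min cleavage at room temperature. Detection: AMC fluorescence intensity at 355/460 nm.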
MEKK3 PB1 HTS: MEKK3-MEK5 PB1 interaction, increase or decrease. binding response (% of control), % at 10 µM. hit rate 1.4% among 290,000. Q99759. AID 1529. bead-based flow cytometry, Alexa488-MEK5 binding to MEKK3; actives lie on both sides; 0 = blocked by unlabeled MEK5, 100 = vehicle;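 active = binding response more than 3 SD above or below the average of its plate-row segment, actives on both sides; inconclusive = wells at one plate position flagged as instrument error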;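 also: Alexa488 bead fluorescence after subtracting the streptavidin-only scavenger bead signal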
Target sequence (Q99759 whole entry, looked up): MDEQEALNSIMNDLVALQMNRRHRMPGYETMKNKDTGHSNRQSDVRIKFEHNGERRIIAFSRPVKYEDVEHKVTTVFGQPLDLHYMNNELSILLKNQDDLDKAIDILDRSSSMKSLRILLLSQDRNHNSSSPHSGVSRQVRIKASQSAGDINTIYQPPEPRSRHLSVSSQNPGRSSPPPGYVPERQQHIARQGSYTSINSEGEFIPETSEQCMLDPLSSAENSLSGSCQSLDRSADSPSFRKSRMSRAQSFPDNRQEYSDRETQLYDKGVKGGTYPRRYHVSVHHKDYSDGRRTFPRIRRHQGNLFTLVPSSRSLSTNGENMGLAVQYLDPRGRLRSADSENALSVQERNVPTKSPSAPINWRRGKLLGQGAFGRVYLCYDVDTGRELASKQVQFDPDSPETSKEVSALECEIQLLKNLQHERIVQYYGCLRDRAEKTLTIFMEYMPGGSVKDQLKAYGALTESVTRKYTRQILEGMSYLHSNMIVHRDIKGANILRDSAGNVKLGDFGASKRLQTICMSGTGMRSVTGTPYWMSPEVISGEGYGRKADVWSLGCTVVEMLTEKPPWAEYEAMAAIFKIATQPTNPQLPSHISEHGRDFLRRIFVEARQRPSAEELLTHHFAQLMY
Apaf-1 inh: inhibitors of human Apaf-1 apoptosome. O14727. reconstituted apoptosome caspase-3 activity, DEVD-Rh110 fluorescence. inhibition, % at 20 µM. hit rate 0.71% among 330,000; active = inhibition of at least 40% at 20 µM;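 also: plate controls were DMSO wells for no effect and DEVD-CHO caspase inhibitor wells for full effect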
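Material: reconstituted apoptosome with Apaf-1, cytochrome c, caspase-9, procaspase-3, dATP; medium: pH 7.5 Hepes buffer with CHAPS, BSA, DTT; also added: cytochrome c and DEVD-Rh110 substrate; timing: 30 min plus 50 min, RT; signal: Rh110 fluorescence intensity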
UBC13 inh: inhibitors of human UBC13 polyubiquitin chain formation | P61088 | TR-FRET | inhibition, % at 20 µM | hit rate 0.47% among 330,000; in the data active = inhibition above about 45%, passing the limit was not always enough; inconclusive = no clear call, values can overlap the other calls
Target sequence (P61088 whole entry, looked up): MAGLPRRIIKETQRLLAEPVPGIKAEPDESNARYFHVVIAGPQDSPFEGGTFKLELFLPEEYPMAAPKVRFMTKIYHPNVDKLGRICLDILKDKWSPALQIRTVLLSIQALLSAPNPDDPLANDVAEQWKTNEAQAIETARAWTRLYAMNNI
MEKK2 mut-MEK5: signal of MEK5 binding to mutant human MEKK2 PB1 domain; bead flow cytometry, Alexa488-MEK5 binding to MEKK2 mutant; percent response, % at 10 µM; hit rate 0.35% among 290,000; in the data active = percent response above about 24%, passing the limit was not always enough
MEKK2wt PB1 HTS: raises or lowers MEK5 binding to wildtype human MEKK2 PB1 domain | binding response (% of control), % at 10 µM | hit rate 1.1% among 290,000 | bead flow cytometry, Alexa488-MEK5 binding to MEKK2 WT; actives lie on both sides; in the data active = binding response below about 67% or above about 130%; inconclusive = no clear call, values can overlap the other calls; inactive = in between
MEKK2wt confirm: raises or lowers MEK5 binding to wildtype human MEKK2, retest | shares compounds with MEKK3 PB1 HTS | bead flow cytometry, Alexa488-MEK5 binding to MEKK2 WT; actives lie on both sides | binding response (% of control), % at 10 µM | hit rate 2.4% among 5,900 | AID 1892; in the data active = binding response below about 16% or above about 210%; inactive = in between
MEKK2mut-MEK5: signal of MEK5 binding to mutant human MEKK2, retest; shares compounds with MEKK3 PB1 HTS; bead flow cytometry, Alexa488-MEK5 binding to MEKK2 mutant; percent response, % at 10 µM; hit rate 2% among 5,900; in the data active = percent response mostly above about 71%, no sharp cut-off; inactive = mostly below about 38%;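 also: higher means compound restores mutant binding toward wildtype level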
MEKK3 confirm: MEKK3-MEK5 PB1 inhibition, single concentration confirmation; shares compounds with MEKK3 PB1 HTS; bead flow cytometry, Alexa488-MEK5 binding to MEKK3; stronger effect = lower value; binding response (% of control), % at 10 µM; hit rate 1.8% among 5,900; AID 1894;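 active = binding response below 72% of control, or above a set upper limit, though filed actives all read lower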;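 also: 100% = DMSO only wells and 0% = binding blocked by excess unlabeled MEK5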
* = called active by the depositor; ? = inconclusive; nt = no result given; ! = not confirmed by another sample; [ ] = another dose, or the depositor's remark.

SMILES	UCH37 inh	MEKK3 PB1 HTS	Apaf-1 inh	UBC13 inh	MEKK2 mut-MEK5	MEKK2wt PB1 HTS	MEKK2wt confirm	MEKK2mut-MEK5	MEKK3 confirm
COc1cc(O)c(C(CC(=O)N2CCN(c3ccccc3)CC2)c2ccc(N(C)C)cc2)c(OC)c1 (centres undefined)	3.4	85.0	21.4	13.3	4.0	134.0	nt	nt	nt
CCOC(=O)C1CCCN(Cc2cccs2)C1 (centres undefined)	0.8	1.0*[inhibitor]	-14.7	-1.1	-18.0	-3.0*[inhibitor]	104.0	6.0	106.0
Cc1ccc2c(c1)[C@H]1OCC[C@H]1[C@@H](c1ccncc1)N2	3.8	89.0	7.0	4.5	-11.0	96.0	nt	nt	nt
Cc1c2ccccc2nc2c(F)c(N(C)C)c(F)c(F)c12	4.1	145.0*	10.6	-4.7	0.0	100.0	97.0	-2.0	101.0
Cc1ccc(S(=O)(=O)N2CCC(=O)N(C(COCc3cccc(C)c3)C(C)C)CC2)cc1 (centres undefined)	0.8	105.0	23.6	5.2	-4.0	97.0	nt	nt	nt
CC(=O)c1cc(-c2ccccc2)n(CC(=O)Nc2cc(C)cc(C)c2)c1C	1.8	97.0	14.9	4.8	-2.0	95.0	nt	nt	nt
CC(C)(NO)C(=NO)c1cccs1	0.5	nt	nt	nt	nt	nt	nt	nt	nt
CCOc1cc(/C=N/O)cc(Br)c1OCC	nt	124.0*	4.4	8.7	6.0	100.0	103.0	0.0	102.0
O=C(O)c1cccc2c1C(=O)c1ccccc1C2=O	4.0	95.0	3.3	-6.2	-7.0	97.0	nt	nt	nt
O=C(NCC(=O)N(c1ccccc1)C(C(=O)NCC1CCCO1)c1ccccc1)c1ccco1 (centres undefined)	-0.2	125.0*	6.5	2.6	4.0	117.0	98.0	3.0	102.0
COc1ccc(OC)c(Nc2nc(NCc3ccco3)c3ccccc3n2)c1	-44.3	117.0	7.8	21.1	24.0*	206.0*	175.0	61.0	109.0
Cc1ccc(NC(=O)C(=O)NCC2OCCc3ccccc32)cc1 (centres undefined)	3.0	106.0	11.4	-6.5	-8.0	94.0	nt	nt	nt
Cc1ccc(C(=O)NC(=S)N(C)C2CCCCC2)cc1	2.3	98.0	9.8	6.5	5.0	105.0	nt	nt	nt
Cc1cc(OC(=O)c2c(F)cc(F)cc2F)nc(C)n1	1.6	149.0*	-8.6	-2.1	5.0	123.0	93.0	-3.0	93.0
Cc1c(C(=O)NC(C)CCc2ccccc2)cccc1[N+](=O)[O-] (centres undefined)	5.2	104.0	1.3	-7.9	3.0	106.0	nt	nt	nt
COc1ccc(NC(=O)Nc2nc3c(s2)CCCC3)cc1	-0.2	136.0*	15.9	5.9	2.0	109.0	107.0	11.0	105.0
COc1ccc(C2=NN(S(C)(=O)=O)C(c3ccc4nccnc4c3)C2)cc1 (centres undefined)	5.8	1.0*[inhibitor]	-3.1	-0.4	-3.0	nt	98.0	1.0	99.0
CCCC(=O)NC(=S)NNC(=O)c1ccc([N+](=O)[O-])cc1	6.1	133.0*	1.3	10.4	4.0	100.0	95.0	3.0	99.0
NC(=O)c1ccc(NC(=O)CCc2nc3sc4c(c3c(=O)[nH]2)CCCC4)cc1	1.5	nt	1.2	8.5	nt	nt	nt	nt	nt
COc1cccc(OC)c1-c1nn2c(-c3ccco3)nnc2s1	1.2	129.0*	-2.1	-8.3	1.0	97.0	95.0	0.0	97.0
O=C(C1CCCN(Cc2cccs2)C1)N1CCCCCC1 (centres undefined)	5.2	111.0	3.0	-5.4	13.0	115.0	nt	nt	nt
Cc1ccc(C(=O)N/N=C2\CCc3ccccc32)c(C)c1	nt	141.0*	-5.7	8.0	1.0	110.0	107.0	0.0	105.0
Cc1ccc(-c2nc(C(=O)NCCCN3CCOCC3)cc3c2[nH]c2ccccc23)cc1	-42.9	101.0	37.9	33.0	21.0	142.0*	156.0	41.0	108.0
Cc1ccc(NC(=O)CN(C)S(=O)(=O)c2cccc3cccnc23)c(C)c1	0.6	134.0*	14.7	-9.0	27.0	109.0	110.0	9.0	107.0
CC(/C=N/NC(=O)c1cccs1)=C\c1ccco1	nt	88.0	12.6	-12.9	-3.0	89.0	nt	nt	nt
SMILES	UCH37 inh	MEKK3 PB1 HTS	Apaf-1 inh	UBC13 inh	MEKK2 mut-MEK5	MEKK2wt PB1 HTS	MEKK2wt confirm	MEKK2mut-MEK5	MEKK3 confirm
Cc1ccc(/C=N\NC(=O)Cc2cccn2C)o1	nt	102.0	12.4	1.5	-3.0	100.0	nt	nt	nt
CC(C)(C)c1ccc(/C=C/C(=O)NC2=NCCS2)cc1	6.6	101.0	21.4	-4.1	8.0	105.0	nt	nt	nt
O=C(CSc1nnc(-c2cccs2)n1Cc1ccccc1)NCc1ccc2c(c1)OCO2	-2.2	76.0*[inhibitor]	1.8	6.2	-9.0	90.0	103.0	1.0	105.0
O=C(O)c1ccc(-c2sc(Nc3ccccc3)n[n+]2-c2ccccc2)cc1	-1.0	99.0	-4.8	-12.8	-4.0	95.0	nt	nt	nt
CN(C)CCCN(C(=O)c1ccc(S(=O)(=O)N(C)C)cc1)c1nc2ccc(F)cc2s1	1.1	102.0	-16.6	13.8	13.0	112.0	nt	nt	nt
COc1cc(/C=C/C(=O)Nc2ccncc2)cc(OC)c1OC	-160.0	146.0*	2.2	-0.5	0.0	106.0	112.0	3.0	106.0
CCCCNC(=O)c1ccc(Cn2c(=S)[nH]c3c([nH]c4ccc(OC)cc43)c2=O)cc1	-1.6	118.0	3.8	-23.7	0.0	103.0	nt	nt	nt
COCc1ccc([C@@H]2C[C@H]3CN(Cc4ccccc4C)C(=O)[C@]34CCCN24)o1	-1.2	99.0	-18.1	12.7	0.0	99.0	nt	nt	nt
CCOC(=O)C1=C(c2ccccc2)Nc2ncnn2C1c1ccc(C(=O)O)cc1 (centres undefined)	-0.8	?	-22.1	-6.0	-21.0	?	nt	nt	nt
Cc1c2cc(O)c(=O)cc-2oc2cc(O)c(O)cc12	9.6	54.0*![inhibitor]	38.1	?	-6.0	25.0*![inhibitor]	77.0	-21.0	64.0*
COc1ccc(Cl)cc1N(C(=O)Nc1cccc(Cl)c1)C1=NCC(C)S1 (centres undefined)	0.4	129.0*	-3.4	-8.1	0.0	108.0	108.0	2.0	106.0
